Source: PubChem
This is a sample that favours compounds with a hit; in the whole collection about 2.2% have one here.
FLuc stim CS – affects firefly luciferase, flagging false hits in luciferase stimulation screens; P08659; ATPlite luciferase biochemical, luminescence, 10 min; 0 = ATP-free wells, 1 = DMSO control; activation factor at 10 µM; 200,000 tested, under 10 active;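 active means luciferase activation factor, scaled between plate controls, of at least 2 with compound at 10 µM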
Target sequence (P08659 whole entry, looked up): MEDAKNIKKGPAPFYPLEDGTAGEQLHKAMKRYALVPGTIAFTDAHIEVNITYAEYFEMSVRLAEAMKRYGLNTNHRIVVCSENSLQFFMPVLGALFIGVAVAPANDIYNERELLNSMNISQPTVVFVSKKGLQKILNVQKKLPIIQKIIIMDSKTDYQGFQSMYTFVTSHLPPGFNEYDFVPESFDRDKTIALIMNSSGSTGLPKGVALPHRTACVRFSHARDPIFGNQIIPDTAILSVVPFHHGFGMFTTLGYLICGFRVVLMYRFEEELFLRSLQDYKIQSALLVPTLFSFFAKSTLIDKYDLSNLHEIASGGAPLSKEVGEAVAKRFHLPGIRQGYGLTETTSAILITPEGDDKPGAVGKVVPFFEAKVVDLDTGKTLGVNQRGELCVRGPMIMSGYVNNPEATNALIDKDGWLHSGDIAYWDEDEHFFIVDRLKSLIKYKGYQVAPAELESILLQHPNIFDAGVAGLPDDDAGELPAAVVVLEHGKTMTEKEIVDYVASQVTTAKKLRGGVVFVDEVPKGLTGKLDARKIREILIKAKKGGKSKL
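Material: Luciferase/luciferin reagent mix | Doses: Test compounds dosed from 2 mM stocks in 100% DMSO | Timing: 10 min incubation after luciferase reagent addition, room temperature | Measured by: Luminescence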
HSP90 inh – blocks HSP90-mediated luciferase refolding in reticulocyte lysate | Rabbit reticulocyte lysate, luciferase refolding luminescence, 3 h | inhibition, % at 5.6 µM | 290,000 tested, 0.91% active | AID 1789;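 active means inhibition above the screen-wide mean plus 3 SD, computed separately per campaign, cut at about 16% in these data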;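 further: 0% = DMSO wells and 100% = 60 µM geldanamycin wells; inhibitors lower the luminescence because luciferase stays unfolded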
STAT3 inh – reduces IL-6 driven STAT3 reporter signal | U3A cells, IL-6 STAT3-luciferase reporter, luminescence; host cell line lacks STAT1 | inhibition, % at 5.5 µM | 190,000 tested, 0.89% active;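 active means inhibition above the mean inhibition across all screened compounds plus 3 SD, cut at about 44% in these data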;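 further: 0% = DMSO only wells and 100% = 100 µM nifuroxazide control wells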
PPC-1+TRAIL kill – compounds killing PPC-1 cancer cells with TRAIL present (potentiator screen, no TRAIL-free arm) | PPC-1 cells + TRAIL, ATPLite viability luminescence | cell killing (% activity), % at 4 µM or 5 µM | 220,000 tested, 0.41% active | AID 1443;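 active means cell killing above 50% in the first pass at 4 µM, then a duplicate retest at 5 µM averaging 50% or more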;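 further: plate controls were cells with TRAIL plus DMSO for no effect and medium-only wells lacking cells for full effect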
FLuc inhib CS – counter-screen for luciferase assay inhibitors: firefly luciferase inhibition; P08659; ATPLite firefly luciferase biochemical luminescence, 10 min; 200,000 tested, 1.5% active; inhibition, % at 10 µM;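 active means inhibition above about 50% when tested at 10 µM, limit read from the data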
C8 TRAIL sens – caspase-8 TRAIL sensitization | 360,000 tested, 1% active | inhibition (viability loss, TRAIL sensitization), % at 10 µM | AID 624354 | NB7+C8 cells + TRAIL, ATPlite viability luminescence;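 active means compounds causing at least 50% loss of cell viability in the single-dose screen, relative to plate controls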
HSP90 inh confirm – HSP90 inhibition, confirmation assay; 2,300 tested, 64% active; shares compounds with HSP90 inh; inhibition, % at 5.9 µM; rabbit reticulocyte lysate, luciferase refolding luminescence, 3 h; in the data active means inhibition above about 18%;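 further: 0% = vehicle wells and 100% = reference inhibitor wells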
FLuc counter – blocks native firefly luciferase in HSP90 counter-screen; shares compounds with HSP90 inh; AID 1847; inhibition, % at 5.9 µM; purified native firefly luciferase, luminescence; 2,300 tested, 48% active;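 active means inhibition above the mean inhibition of all tested sample wells plus 3 SD, cut at about 10% in these data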;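 further: 0% = DMSO with luciferase and 100% = wells lacking luciferase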
Active calls of the source: *; x = no result shown.

SMILES | FLuc stim CS | HSP90 inh | STAT3 inh | PPC-1+TRAIL kill | FLuc inhib CS | C8 TRAIL sens | HSP90 inh confirm | FLuc counter
O=C(CNC(=O)Cc1ccc(Cl)cc1)NCC(=O)N1CCCCC1 | x | 22.7* | x | x | x | 4.9 | -3.3 | -7.4
COc1ccc(-c2coc3cc(OC)ccc3c2=O)cc1 | x | x | x | x | x | 32.1 | x | x
COc1ccc(-c2noc(CCC(=O)N3CCN(c4ccc(Cl)cc4)CC3)n2)cc1 | x | x | x | x | x | -9.6 | x | x
CN(C)c1ccc(/C=N/Nc2nc3ccccc3o2)cc1 | x | 45.3* | x | x | x | 48.1 | 63.1* | 62.0*
O=C(/C=C/c1ccco1)N1CCc2ccccc21 | 0.2 | 23.6* | 35.4 | 36.5 | 82.3* | 49.8 | 41.2* | 24.8*
CN(C)c1ccc(/C=N/Nc2cccc(C(=O)O)c2)cc1 | x | 76.0* | x | x | x | 0.5 | 97.1* | 94.2*
COc1ccc(-c2cc(C(=O)N3CCN(Cc4ccccc4)CC3)no2)cc1OC | 1 | 52.3* | -4.6 | -6.3 | -1.4 | -19.7 | -1.1 | -12.8
Nc1c(-c2ccccc2)cnn1-c1ccc(C(=O)O)cc1 | 0.6 | 24.6* | -1.7 | 30.5 | 40.6 | 4.7 | 42.5* | 3.8
Cc1ccc(-n2ncc3c(NCCCN4CCOCC4)ncnc32)c(C)c1 | 1.1 | 1.2 | 6.9 | 8.4 | -5.2 | 15.3 | x | x
O=C(O)c1ccc(N=Nc2c(O)ccc3ncccc23)cc1 | x | 53.5* | x | x | x | -0.8 | 53.7* | 19.7*
CC(C)c1ccc2[nH]c3c(c2c1)[C@@H]1CCN2C(=O)CCC[C@H](C3)[C@H]12 | x | -2.4 | x | x | x | 0.8 | x | x
O=C1CC(C(=O)O)S/C(=N\N=C\c2ccc(Br)cc2)N1 (stereo unspecified) | x | 27.3* | x | 13.2 | x | 7.8 | 22.3* | -13.6
COC(=O)c1cn[nH]c1NC(=S)Nc1ccc(Cl)c(Cl)c1 | 0.8 | 36.7* | 28.0 | 17.1 | 25.0 | 18.1 | 43.9* | 44.0*
Cc1cccc(N2CCN(CCCNC(=O)c3ccc(NC(=O)C4=CSCCO4)cc3)CC2C)c1 (stereo unspecified) | x | -1.4 | x | x | x | 17.3 | x | x
Cc1ccc(F)cc1NC(=O)C1C2CCC(O2)C1C(=O)O (stereo unspecified) | x | 5.7 | x | x | x | -8.2 | x | x
CCOC(=O)N(Cc1ccccc1)Cc1ccc(C(=O)N[C@@H](Cc2ccccc2)C(=O)O)cc1 | x | x | x | x | x | -19.6 | x | x
COc1cc(CNc2nc3ccccc3n2Cc2ccccc2)ccc1O | x | x | x | x | x | -5.6 | x | x
Cc1ccc(-c2cnc3ccccc3n2)cc1C | x | 28.9* | x | x | x | 9.0 | 63.5* | 58.1*
Cc1[nH]nc(SCC(=O)NCc2ccc(Cl)cc2)c1[N+](=O)[O-] | 1.1 | 4.0 | 7.4 | -18.2 | -8.4 | 11.9 | x | x
CCOC(=O)c1c(NC(=O)C(NCCN(C)C)c2ccccc2)sc2c1CCCC2 (stereo unspecified) | x | 23.2* | x | x | x | 28.9 | 5.8 | -3.1
COc1ccc(N2CCN(C(=O)CSc3ncccc3-c3nc4ccccc4[nH]3)CC2)cc1 | 0.8 | 2.7 | 9.1 | 25.5 | 23.9 | 3.1 | x | x
Cn1c(-c2ccc(F)cc2)cnc1SCC(=O)N1CCCCC1 | 0.9 | 18.5* | 33.9 | 10.2 | 12.6 | 9.0 | 27.5* | 18.9*
Cc1ccc(NC(=O)CSc2nnc(-c3cccs3)o2)cc1S(=O)(=O)N(C)C | 1 | -2.8 | 9.2 | 24.4 | -2.3 | x | x | x
C[n+]1nc(Nc2ccccc2)sc1-c1ccc(O)cc1 | x | 17.1* | x | x | x | 1.5 | -7.7 | -9.0
CCOC(=O)/C(C#N)=C/c1cc(C)n(-c2ccccc2)c1C | 0.2 | 54.3* | 28.9 | 42.2 | 75.8* | 49.7* | 65.3* | 64.5*
CC(C)n1c(CN(C)c2ccccc2)nc2ccccc21 | x | -0.5 | x | x | x | 9.1 | x | x
C[C@H](NC(=O)c1[nH]cnc1C(=O)Nc1ccccc1F)c1ccccc1 | x | x | x | x | x | 35.0 | x | x
Cc1c(CC(=O)NCCCC(=O)O)c(=O)oc2cc3c(cc12)CCC(C)(C)O3 | x | 23.8* | x | x | x | -18.5 | 36.0* | -5.0
COCC(C)n1c(C)cc(C(=O)Cn2nc(C(=O)O)c3ccccc3c2=O)c1C (stereo unspecified) | 0.3 | 41.7* | 16.4 | 10.8 | 71.3* | 5.9 | 51.8* | -11.4
Nc1c(C(=O)Nc2ccccc2)nnn1-c1ccc2c(c1)OCCO2 | x | 23.6* | x | x | x | 45.6 | 44.6* | 31.0*
